Assay results from ChEMBL document CHEMBL1125136, “Quinolone antibacterial agents substituted at the 7-position with spiroamines. Synthesis and structure-activity relationships” (1990).
Converted amounts (≈) assume the structure as drawn.

System: Streptococcus pneumoniae
Experiment: In vivo protective dose was determined against Streptococcus pneumoniae SV-1 after peroral administration
Settings: po, read-out: PD50

CCn1cc(C(=O)O)c(=O)c2cc(F)c(N3CCC4(CCN(C)C4)C3)c(F)c21 (configuration not stated) and CC1COc2c(N3CCC4(CCN(C)C4)C3)c(F)cc3c(=O)c(C(=O)O)cn1c23 (configuration not stated) are within 1.5-fold of each other in ED50: 43 mg/kg for the first, 63 mg/kg for the second.

System: Klebsiella pneumoniae
Experiment: Evaluated for minimum inhibitory concentration against gram-negative bacteria Klebsiella pneumoniae MGH-2
Assay type: functional
Settings: not given
Method in brief: (§1)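 Broth microdilution MIC by standard technique. Values come from duplicate experiments and are stated as accurate to ±50%.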

CCn1cc(C(=O)O)c(=O)c2cc(F)c(N3CCC4(CCN(C)C4)C3)c(F)c21 (configuration not stated) and CC1COc2c(N3CCC4(CCN(C)C4)C3)c(F)cc3c(=O)c(C(=O)O)cn1c23 (configuration not stated) are the same in MIC: 0.1 µg/mL (≈ 0.255 µM) for the first, 0.1 µg/mL (≈ 0.249 µM) for the second.

System: Streptococcus pyogenes
Experiment: In vivo protective dose was determined against Streptococcus pyogenes after peroral administration
Settings: po, read-out: PD50

CCn1cc(C(=O)O)c(=O)c2cc(F)c(N3CCC4(CCN(C)C4)C3)c(F)c21 (configuration not stated) and CC1COc2c(N3CCC4(CCN(C)C4)C3)c(F)cc3c(=O)c(C(=O)O)cn1c23 (configuration not stated) are within 1.5-fold of each other in ED50: 38 mg/kg for the first, 31 mg/kg for the second.

System: Pseudomonas aeruginosa
Experiment: Evaluated for minimum inhibitory concentration against gram-negative bacteria Pseudomonas aeruginosa UI-18
Assay type: functional
Settings: not given
Method in brief: as §1

CCn1cc(C(=O)O)c(=O)c2cc(F)c(N3CCC4(CCN(C)C4)C3)c(F)c21 (configuration not stated) and CC1COc2c(N3CCC4(CCN(C)C4)C3)c(F)cc3c(=O)c(C(=O)O)cn1c23 (configuration not stated) are the same in MIC: 0.8 µg/mL (≈ 2.04 µM) for the first, 0.8 µg/mL (≈ 1.99 µM) for the second.

System: Escherichia coli
Experiment: In vivo protective dose for mouse protection assay in Escherichia coli Vogel after peroral administration
Assay type: functional
Settings: po, read-out: PD50
Method in brief: (§2)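 Female Charles River CD-1 mice were given an acute, lethal, systemic infection. A single dose of compound was given at the time of challenge, by the route stated in the line, with 16 animals per dose level. The read-out is the median protective dose (PD50, mg/kg). Per the footnote, values come from 16 animals per test, with a mean variation of ±34%.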

First: CCn1cc(C(=O)O)c(=O)c2cc(F)c(N3CCC4(CCN(C)C4)C3)c(F)c21 (configuration not stated)
Second: CC1COc2c(N3CCC4(CCN(C)C4)C3)c(F)cc3c(=O)c(C(=O)O)cn1c23 (configuration not stated)
The ED50 of the first is 1.7-fold lower: 8.4 mg/kg for the first, 14 mg/kg for the second.

System: Streptococcus pyogenes
Experiment: Evaluated for minimum inhibitory concentration against gram-positive bacteria Streptococcus pyogenes C203
Settings: not given

Compared with CCn1cc(C(=O)O)c(=O)c2cc(F)c(N3CCC4(CCN(C)C4)C3)c(F)c21 (configuration not stated), CC1COc2c(N3CCC4(CCN(C)C4)C3)c(F)cc3c(=O)c(C(=O)O)cn1c23 (configuration not stated) is 2-fold lower in MIC: 0.2 µg/mL (≈ 0.511 µM) for the first, 0.1 µg/mL (≈ 0.249 µM) for the second.

System: Streptococcus pneumoniae
Experiment: In vivo protective dose was determined against Streptococcus pneumoniae SV-1 after subcutaneous administration
Settings: sc, read-out: PD50

CCn1cc(C(=O)O)c(=O)c2cc(F)c(N3CCC4(CCN(C)C4)C3)c(F)c21 (configuration not stated) and CC1COc2c(N3CCC4(CCN(C)C4)C3)c(F)cc3c(=O)c(C(=O)O)cn1c23 (configuration not stated) are within 1.5-fold of each other in ED50: 11 mg/kg for the first, 11.5 mg/kg for the second.

System: Pseudomonas
Experiment: Evaluated for minimum inhibitory concentration against gram-negative bacteria Pseudomonas rettgeri H1771
Assay type: functional
Settings: not given
Method in brief: as §1

Going from CCn1cc(C(=O)O)c(=O)c2cc(F)c(N3CCC4(CCN(C)C4)C3)c(F)c21 (configuration not stated) to CC1COc2c(N3CCC4(CCN(C)C4)C3)c(F)cc3c(=O)c(C(=O)O)cn1c23 (configuration not stated), the MIC falls from 0.8 µg/mL (≈ 2.04 µM) to 0.4 µg/mL (≈ 0.996 µM) (2-fold).

System: Streptococcus pyogenes
Experiment: In vivo protective dose was determined against Streptococcus pyogenes after subcutaneous administration
Settings: sc, read-out: PD50

Going from CCn1cc(C(=O)O)c(=O)c2cc(F)c(N3CCC4(CCN(C)C4)C3)c(F)c21 (configuration not stated) to CC1COc2c(N3CCC4(CCN(C)C4)C3)c(F)cc3c(=O)c(C(=O)O)cn1c23 (configuration not stated), the ED50 falls from 27 mg/kg to 6 mg/kg (4.5-fold).

System: Staphylococcus aureus
Experiment: Evaluated for minimum inhibitory concentration against […] bacteria Staphylococcus aureus H228
Assay type: functional
Settings: not given
Method in brief: as §1

CCn1cc(C(=O)O)c(=O)c2cc(F)c(N3CCC4(CCN(C)C4)C3)c(F)c21 (configuration not stated) and CC1COc2c(N3CCC4(CCN(C)C4)C3)c(F)cc3c(=O)c(C(=O)O)cn1c23 (configuration not stated) are the same in MIC: 0.1 µg/mL (≈ 0.255 µM) for the first, 0.1 µg/mL (≈ 0.249 µM) for the second.

System: Staphylococcus aureus
Experiment: In vivo protective dose was determined against Staphylococcus aureus VC76 after peroral administration
Assay type: functional
Settings: po, read-out: PD50
Method in brief: as §2

CCn1cc(C(=O)O)c(=O)c2cc(F)c(N3CCC4(CCN(C)C4)C3)c(F)c21 (configuration not stated) and CC1COc2c(N3CCC4(CCN(C)C4)C3)c(F)cc3c(=O)c(C(=O)O)cn1c23 (configuration not stated) are within 1.5-fold of each other in ED50: 9 mg/kg for the first, 12.5 mg/kg for the second.

System: Staphylococcus aureus
Experiment: In vivo protective dose was determined against Staphylococcus aureus VC76. after subcutaneous administration
Assay type: functional
Settings: sc, read-out: PD50
Method in brief: as §2

Going from CCn1cc(C(=O)O)c(=O)c2cc(F)c(N3CCC4(CCN(C)C4)C3)c(F)c21 (configuration not stated) to CC1COc2c(N3CCC4(CCN(C)C4)C3)c(F)cc3c(=O)c(C(=O)O)cn1c23 (configuration not stated), the ED50 falls from 4 mg/kg to 2.1 mg/kg (1.9-fold).

System: Enterobacter cloacae
Experiment: Evaluated for minimum inhibitory concentration against gram-negative bacteria Enterobacter cloacae HA 2646
Assay type: functional
Settings: not given

First: CCn1cc(C(=O)O)c(=O)c2cc(F)c(N3CCC4(CCN(C)C4)C3)c(F)c21 (configuration not stated)
Second: CC1COc2c(N3CCC4(CCN(C)C4)C3)c(F)cc3c(=O)c(C(=O)O)cn1c23 (configuration not stated)
The MIC of the first is 2-fold lower: 0.1 µg/mL (≈ 0.255 µM) for the first, 0.2 µg/mL (≈ 0.498 µM) for the second.

System: Escherichia coli
Experiment: Evaluated for minimum inhibitory concentration against gram-negative bacteria Escherichia coli Vogel
Assay type: functional
Settings: not given
Method in brief: as §1

Compared with CCn1cc(C(=O)O)c(=O)c2cc(F)c(N3CCC4(CCN(C)C4)C3)c(F)c21 (configuration not stated), CC1COc2c(N3CCC4(CCN(C)C4)C3)c(F)cc3c(=O)c(C(=O)O)cn1c23 (configuration not stated) is 4.2-fold higher in MIC: 0.006 µg/mL (≈ 0.0153 µM) for the first, 0.025 µg/mL (≈ 0.0623 µM) for the second.

System: not listed separately
Experiment: Evaluated for minimum inhibitory concentration against […] bacteria […] SV-1
Assay type: functional
Settings: not given
Method in brief: as §1

Compared with CCn1cc(C(=O)O)c(=O)c2cc(F)c(N3CCC4(CCN(C)C4)C3)c(F)c21 (configuration not stated), CC1COc2c(N3CCC4(CCN(C)C4)C3)c(F)cc3c(=O)c(C(=O)O)cn1c23 (configuration not stated) is 2-fold lower in MIC: 0.4 µg/mL (≈ 1.02 µM) for the first, 0.2 µg/mL (≈ 0.498 µM) for the second.

System: Staphylococcus aureus
Experiment: Evaluated for minimum inhibitory concentration against […] bacteria Staphylococcus aureus UC-76
Assay type: functional
Settings: not given
Method in brief: as §1

CCn1cc(C(=O)O)c(=O)c2cc(F)c(N3CCC4(CCN(C)C4)C3)c(F)c21 (configuration not stated) and CC1COc2c(N3CCC4(CCN(C)C4)C3)c(F)cc3c(=O)c(C(=O)O)cn1c23 (configuration not stated) are the same in MIC: 0.006 µg/mL (≈ 0.0153 µM) for the first, 0.006 µg/mL (≈ 0.0149 µM) for the second.

System: Pseudomonas aeruginosa
Experiment: In vivo protective dose was determined against Pseudomonas aeruginosa UI-18. after subcutaneous administration
Assay type: functional
Settings: sc, read-out: PD50
Method in brief: as §2

CCn1cc(C(=O)O)c(=O)c2cc(F)c(N3CCC4(CCN(C)C4)C3)c(F)c21 (configuration not stated) and CC1COc2c(N3CCC4(CCN(C)C4)C3)c(F)cc3c(=O)c(C(=O)O)cn1c23 (configuration not stated) are within 1.5-fold of each other in ED50: 70 mg/kg for the first, 56 mg/kg for the second.

System: Pseudomonas aeruginosa
Experiment: In vivo protective dose was determined against Pseudomonas aeruginosa UI-18. after peroral administration
Assay type: functional
Settings: po, read-out: PD50
Method in brief: as §2

CCn1cc(C(=O)O)c(=O)c2cc(F)c(N3CCC4(CCN(C)C4)C3)c(F)c21 (configuration not stated) and CC1COc2c(N3CCC4(CCN(C)C4)C3)c(F)cc3c(=O)c(C(=O)O)cn1c23 (configuration not stated) are within 1.5-fold of each other in ED50: 140 mg/kg for the first, 200 mg/kg for the second.

System: Enterococcus faecalis
Experiment: Evaluated for minimum inhibitory concentration against gram-positive bacteria Staphylococcus faecalis MGH-2
Settings: not given

CCn1cc(C(=O)O)c(=O)c2cc(F)c(N3CCC4(CCN(C)C4)C3)c(F)c21 (configuration not stated) and CC1COc2c(N3CCC4(CCN(C)C4)C3)c(F)cc3c(=O)c(C(=O)O)cn1c23 (configuration not stated) are the same in MIC: 0.1 µg/mL (≈ 0.255 µM) for the first, 0.1 µg/mL (≈ 0.249 µM) for the second.

System: Escherichia coli
Experiment: In vivo protective dose was determined in mouse protection assay in Escherichia coli Vogel after subcutaneous administration
Assay type: functional
Settings: sc, read-out: PD50
Method in brief: as §2

CCn1cc(C(=O)O)c(=O)c2cc(F)c(N3CCC4(CCN(C)C4)C3)c(F)c21 (configuration not stated) and CC1COc2c(N3CCC4(CCN(C)C4)C3)c(F)cc3c(=O)c(C(=O)O)cn1c23 (configuration not stated) are within 1.5-fold of each other in ED50: 3.4 mg/kg for the first, 4.5 mg/kg for the second.

System: Escherichia coli
Experiment: Evaluated for minimum concentration needed to produce linear DNA at an intensity relative to oxolinic acid at 10 mg/mL. by gyrase mediated cleavage of DNA in Escherichia coli 560.
Assay type: functional
Settings: read-out: MIC

CCn1cc(C(=O)O)c(=O)c2cc(F)c(N3CCC4(CCN(C)C4)C3)c(F)c21 (configuration not stated) and CC1COc2c(N3CCC4(CCN(C)C4)C3)c(F)cc3c(=O)c(C(=O)O)cn1c23 (configuration not stated) are the same in minimum concentration for gyrase-mediated DNA cleavage: 1 µg/mL for the first, 1 µg/mL for the second.
